Shown are actives, neighbours in structure and some others; about 1.8% of the full set was active somewhere.
M4 PAM: potentiates acetylcholine response at human M4 receptor; CHO-K1 hM4/Gqi5, Fluo-8 calcium fluorescence, ACh EC20; 0% = ACh EC20, 100% = maximal ACh; activation, % at 3 µM; actives 0.4% (n = 360,000);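 active = activation above its plate's cutoff, the mean activation of sample wells plus 3 SD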
Target sequence (P08173 whole entry, looked up): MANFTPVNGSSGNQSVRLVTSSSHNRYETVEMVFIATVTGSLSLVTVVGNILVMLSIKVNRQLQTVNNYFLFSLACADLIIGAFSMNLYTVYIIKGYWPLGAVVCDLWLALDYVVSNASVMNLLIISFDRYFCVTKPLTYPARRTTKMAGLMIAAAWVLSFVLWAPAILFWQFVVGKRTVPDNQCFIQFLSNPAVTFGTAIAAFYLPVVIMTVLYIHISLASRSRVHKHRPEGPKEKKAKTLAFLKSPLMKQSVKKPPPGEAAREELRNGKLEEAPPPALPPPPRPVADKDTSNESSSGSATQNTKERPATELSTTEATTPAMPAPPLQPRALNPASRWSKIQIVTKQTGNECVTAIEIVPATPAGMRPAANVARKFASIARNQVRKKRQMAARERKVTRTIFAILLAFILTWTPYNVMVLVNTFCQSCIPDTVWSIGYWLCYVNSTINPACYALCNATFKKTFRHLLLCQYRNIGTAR
CHRM4 agonist: CHRM4 agonism in calcium assay | CHO-K1 hM4/Gqi5, Fluo-8 calcium fluorescence; vehicle 0%, full acetylcholine response 100% | activation, % at 3 µM | actives 0.14% (n = 360,000);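 active = activation above the run mean over all test wells plus 3 SD, cut at about 32% in these data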;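 also: peak over basal fluorescence ratio per well then scaled between controls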
CHRM4 antagonist: blocks acetylcholine activation of human M4 receptor; P08173; CHO-hM4 cells, ACh EC80, Fluo-8 calcium fluorescence; inhibition, % at 3 µM; actives 0.73% (n = 360,000); AID 624125;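 active = inhibition above its plate's cutoff, the mean inhibition of sample wells plus 3 SD, cut at about 27% in these data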
CHRM5 antagonist: CHRM5 antagonism in calcium assay; inhibition, % at 3 µM; P08912; CHO-hM5 cells, Fluo-8 calcium fluorescence, ACh EC80; actives 0.59% (n = 360,000);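 active = inhibition above a per-plate cutoff, the mean of that plate's test compounds plus 3 SD, cut at about 27% in these data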
CHRM5 agonist: CHRM5 agonism in calcium assay; CHO-K1 hM5 cells, Fluo-8 calcium fluorescence; 0% DMSO wells, 100% maximal acetylcholine response; activation, % at 3 µM; P08912; AID 624037; actives 0.19% (n = 360,000);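 active = activation above the run's mean over test compounds plus 3 SD, cut at about 23% in these data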;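 also: signal is peak over basal fluorescence ratio across the kinetic read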
CHRM5 PAM: potentiates acetylcholine response at human M5 receptor | P08912 | CHO-K1 hM5, Fluo-8 calcium, ACh EC20 PAM; 0% = ACh EC20, 100% = ACh EC100 | activation, % at 3 µM | actives 0.3% (n = 360,000);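 active = activation above the run cutoff, the mean activation of all test compounds plus 3 SD, cut at about 18% in these data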
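System – CHO-K1 hM5 cells · Compound – 3 µM, single dose · Incubation – compound preincubation 140 s before EC20 acetylcholine addition · Technique – Fluo-8 calcium fluorescence · Measure – Max/basal fluorescence ratio as % of EC20–EC100 ACh window · Benchmarks – low control EC20 acetylcholine (0%), high control EC100 acetylcholine (100%) · Replication – singlicate, one well per test compound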
Large screens that a line does not name were inactive.

CC(C)OC(=O)Cn1cc(C#N)c2ccccc21	none
OCCC1CN(Cc2c(F)cccc2Cl)CCN1C1CCCC1 (stereo not drawn)	CHRM4 antagonist 26
CN1CCN(c2ccc(S(=O)(=O)N3CCCCC3)cc2NC(=O)CSCc2ccccc2)CC1	none
CCc1ccccc1NC(=O)c1ccc(CN2CCC(Cc3ccccc3)CC2)cc1	CHRM4 antagonist 36
CCOC(=O)N1CCN(C(=O)c2ccc(NC(=O)c3ccc(C)cc3)cc2)CC1	M4 PAM 31
CC(C)c1ccc(CNC(=O)C(=O)Nc2nccs2)cc1	none
CC(C(=O)NCC1(c2ccccc2)CCCC1)N1CCCC1 (stereo not drawn)	CHRM4 antagonist 43
Cc1ccc(S(=O)(=O)N2CCCCC2)cc1NC(=O)CSc1nncn1-c1ccccc1	CHRM5 PAM 23
Cc1ccc(S(N)(=O)=O)cc1NC(=O)C(c1ccccc1)c1ccccc1	none
COc1ccc(Cl)cc1C(=O)NCC(c1ccco1)N1CCCC1 (stereo not drawn)	none
CN(C(=O)CCc1nc2ccccc2c(=O)[nH]1)C1CCS(=O)(=O)C1 (stereo not drawn)	none
Nc1nc(-c2ccccn2)nc(N)c1Cc1ccccc1F	none
CC(=O)c1sc(NC(=O)CCS(=O)(=O)c2ccc(F)cc2)nc1C	none
O=S(=O)(NNc1ccc(F)cc1F)c1cccc(Cl)c1	CHRM4 antagonist 67
CCCCc1ccc(N/C(N)=N/c2nc(C)cc(C)n2)cc1	CHRM4 agonist 114, CHRM4 antagonist 87, CHRM5 antagonist 77, CHRM5 agonist 51
CC[N+](C)(CC)CCC/C(=N/O)C(O)(c1ccccc1)c1ccccc1	CHRM4 antagonist 33
O=C(c1ccc(Cl)cc1)C1CCCN(Cc2cnn(-c3ccccc3)c2)C1 (stereo not drawn)	none
CCOC(=O)c1c(-c2ccc(C)o2)csc1NC(=O)CSc1nnc(C)s1	none
O=C(Nc1ccc(Cl)c(Cl)c1)O/N=C/c1ccncc1	CHRM5 antagonist 32
CCC(C)N1CNc2c(c(=O)[nH]c(=S)n2-c2cccc(C)c2)C1 (stereo not drawn)	CHRM5 antagonist 35.3, CHRM5 PAM 22.8
CC1CCN(CCOc2ccc(C(=O)c3ccccc3)cc2)CC1	CHRM4 antagonist 42.8
O=C(NNC(=O)C1CCN(S(=O)(=O)c2cccc(C(F)(F)F)c2)CC1)C1CC1	none
CC(C)C(=O)N1CCC1(C)C(=O)Nc1ccc2cn[nH]c2c1 (stereo not drawn)	none
O=C(CN1CCCCC1)N1N=C(c2cccs2)CC1c1cccs1 (stereo not drawn)	CHRM4 antagonist 45.0, CHRM5 antagonist 37.8
COc1ccc(OC)c(-n2c(SCC(=O)NCc3ccco3)nnc2-c2c[nH]c3ccccc23)c1	CHRM4 antagonist 40
CCOc1ccc(NC(=O)/C(C#N)=C\c2ccc(N3CCCC3)c(C)c2)cc1	CHRM5 antagonist 50, CHRM5 agonist 40
O=c1cc2oc3cc(O)c(O)cc3c(-c3ccccc3O)c-2cc1O	none
Cc1nccc(-c2cccc(NC(=O)Nc3ccc(Cl)cc3)c2)n1	CHRM5 antagonist 27.7
O=C(Nc1ccccc1)Nc1ncc([N+](=O)[O-])s1	CHRM5 antagonist 28
CC(Oc1ccccc1)c1ccnn1S(=O)(=O)c1ccccc1 (stereo not drawn)	CHRM5 PAM 20.3
Cc1cccc(CCN2C(Nc3ccccc3)=NC[C@@H]2CC(C)C)c1	CHRM4 agonist 137, CHRM4 antagonist 59, CHRM5 agonist 58
Cc1cc(=O)n2nc(N3CCCC3C(=O)NCCCN3CCCCC3)sc2n1 (stereo not drawn)	CHRM5 PAM 19
COc1ccc(C2=NOC(C(=O)NCc3ccc(F)cc3)C2)cc1 (stereo not drawn)	none
O=C(NCc1ccccc1)c1ccc(NC2=NC3CS(=O)(=O)CC3S2)cc1 (stereo not drawn)	none
OCCC1CN(Cc2c(F)cccc2Cl)CCN1C1CCCCC1 (stereo not drawn)	none
COc1ccccc1CNc1nc(NCc2cccc(OC)c2OC)c2sccc2n1	CHRM5 antagonist 31
CCCc1nc2ccc(C)cn2c1Cc1cccc(F)c1	none
CCOC(=O)c1ccc(NC(=O)c2ncn3c2C(=O)N[C@H](C)C3)cc1	M4 PAM 17
O=C(O)CN1C(=O)NC2(CCOc3ccccc32)C1=O (stereo not drawn)	none
CC(=O)Nc1cccc(-c2ccnc3c2CC(C(=O)Nc2ccccc2)O3)c1 (stereo not drawn)	none
O=C1NC(=S)NC1(c1ccccc1)c1ccccc1	CHRM4 antagonist 41
COC(=O)c1sc(C(C)(C)C)cc1CS(=O)(=O)c1ccccn1	CHRM5 PAM 22
Cc1c(NS(=O)(=O)c2cc(C(=O)OCC(=O)c3ccccc3F)ccc2Cl)c(=O)n(-c2ccccc2)n1C	none
CC(=O)c1cc2c(cc1NS(=O)(=O)c1cccc(C(=O)O)c1)OCO2	none
CC1CCC(NC(=O)c2cc(C3CC3)nn2-c2ccccc2)CC1 (stereo not drawn)	none
COc1ccc(CN2C(=O)CSCC2(C)C(=O)Nc2c(C)cccc2C)cc1OC (stereo not drawn)	none
CC(=O)NNc1nc(-c2ccc(C)cc2)cs1	none
Cc1ccc(NC(=O)CS(=O)CC(=O)N(C(C)C(=O)NC2CCCCC2)C(C)(C)C)cc1 (stereo not drawn)	CHRM5 antagonist 27.5
CCCCSc1nc2ccc(Nc3nc(N4CCOCC4)nc(N4CCOCC4)n3)cc2s1	M4 PAM 24
Cc1cccc2c1N(CCCOc1ccccc1)C(=O)C2=O	CHRM5 agonist 27.0
CCOC(=O)N1CCN(C(=O)c2cc3c(-c4cccc(OC)c4)nn(C)c3s2)CC1	none
O=C(NC(=S)NN1CCCCC1c1cccnc1)c1ccc(Cl)cc1Cl (stereo not drawn)	CHRM5 PAM 22
Cc1ccc(NC(=O)c2snc3ccc(Cl)cc23)cc1C	CHRM5 antagonist 31.3
CC(C)Oc1ccc(S(=O)(=O)N2CCOCC2)cc1NC(=O)c1ccc(N2CCCC2=O)cc1	CHRM5 antagonist 28.5
CN1CCN(CCCN2c3ccccc3Sc3ccc(Cl)cc32)CC1	none
Cc1ccc(C(C)C)cc1NC(=O)Nc1ccc([N+](=O)[O-])cc1	CHRM5 antagonist 28
Cc1cc(-n2cccn2)ccc1CN1CCN(C2CCCC2)C(CCO)C1 (stereo not drawn)	CHRM4 antagonist 99, CHRM5 antagonist 54
Nc1cc(=O)[nH]c(SCC(=O)Nc2cccnc2Cl)n1	M4 PAM 21.7
COc1cccc(OC)c1C(=O)Nc1cccc(S(=O)(=O)Nc2ccccc2Cl)c1	none
CC1=C(C(=O)OCC2CCCO2)C(c2ccc(C)cc2)C2=C(CCCC2=O)N1 (stereo not drawn)	CHRM5 PAM 19.7

High-throughput results deposited in PubChem by The Scripps Research Institute Molecular Screening Center.
